Most compounds without a hit are left out; they make up all but 2.3% or so of the library.
V1R ag counter = counter-screen for oxytocin receptor agonists: human V1a receptor agonists; P37288; CHO-V1R cells, Fluo-8 calcium fluorescence, agonist mode; 0% DMSO, 100% 3 nM vasopressin; activation, % at 3 µM; hit rate 0.25% among 320,000; AID 2797;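 active = activation above the mean activation of all tested compounds plus 3 SD, per screening run, cut at about 20% in these data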;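 note: signal is peak over basal fluorescence ratio across a 100 second FLIPR read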
Target sequence (P37288 whole entry, looked up): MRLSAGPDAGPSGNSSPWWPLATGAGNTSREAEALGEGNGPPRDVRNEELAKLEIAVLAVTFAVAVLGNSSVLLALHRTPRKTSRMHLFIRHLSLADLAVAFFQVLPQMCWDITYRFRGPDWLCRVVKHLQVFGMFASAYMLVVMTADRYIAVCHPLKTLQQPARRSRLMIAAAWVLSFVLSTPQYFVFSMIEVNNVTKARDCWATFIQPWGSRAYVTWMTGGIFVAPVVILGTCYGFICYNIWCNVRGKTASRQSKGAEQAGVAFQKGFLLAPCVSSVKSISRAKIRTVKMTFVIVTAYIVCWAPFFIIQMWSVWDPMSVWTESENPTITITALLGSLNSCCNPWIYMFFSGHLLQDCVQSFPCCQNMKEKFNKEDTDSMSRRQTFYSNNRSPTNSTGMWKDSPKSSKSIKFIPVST
TAAR1 agonist = agonists of human TAAR1 | hit rate 0.99% among 360,000 | activation, % at 3 µM | CHO RD-HGA16 TAAR1, Fluo-8 calcium fluorescence; vehicle wells 0%, saturating PEA agonist 100%;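 active = activation above the mean activation of all test compounds in the run plus 3 SD, cut at about 38% in these data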
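Benchmarks: low control DMSO, high control PEA (EC100); System: CHO RD-HGA16 cells carrying human TAAR1 plus Gα16; Detection: Fluo-8 fluorescence, 5 s baseline then 140 s kinetic read; Schedule: 17-24 h plating, Fluo-8 75 min 37 °C, 30 min RT; Read-out basis: % activation from peak over basal fluorescence ratio, DMSO-to-PEA scaled.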
OXTR potentiate = potentiates the human oxytocin receptor response. activation, % at 3 µM. P30559. AID 2445. hit rate 0.061% among 320,000. CHO-OTR cells, Fluo-8 calcium fluorescence, potentiator mode; 0% = oxytocin EC15, 100% = EC100;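 active = activation above that plate's cutoff, the mean activation of tested compounds plus 3 SD, cut at about 6.6% in these data, passing the limit was not always enough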;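 note: 100% uses oxytocin at 75 nM as the full agonist control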
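test system = CHO-OTR cells, human receptor | compound = single-point 3.0 µM | schedule = 6 min compound pre-incubation at room temperature, 100 s kinetic read | signal = Fluo-8 no-wash calcium dye fluorescence, excitation 470-495 nm, emission 515-575 nm | repeats = single well per compound, singlicate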
OXTR ag = agonists of human oxytocin receptor | P30559 | CHO-OTR cells, Fluo-8 calcium fluorescence; normalized: DMSO 0%, oxytocin 100% | activation, % at 3 µM | hit rate 0.32% among 320,000 | AID 2435;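 active = activation above the mean of all tested compounds plus 3 SD, cutoff set per screening run, cut at about 20% in these data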;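 note: peak over basal fluorescence ratio from a 100 s FLIPR kinetic read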
TAAR1 antag = human TAAR1 antagonism; inhibition, % at 3 µM; hit rate 1.5% among 360,000; AID 624466; Q96RJ0; CHO RD-HGA16 TAAR1, Fluo-8 calcium fluorescence, antagonist;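 active = inhibition above a per-plate cutoff, the mean inhibition of test compounds on that plate plus 3 SD, cut at about 49% in these data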;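 note: 0% = DMSO plus EC80 beta-PEA response and 100% = DMSO alone without agonist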
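Test system – hTAAR1-expressing CHO RD-HGA16 cells, Gα16-coupled · Reagent – β-PEA at EC80 concentration, post-compound challenge · Compound dosing – 3 µM, single point · Timing – 140 s kinetic read after compound, 140 s after agonist · Detection – Fluo-8 intracellular calcium dye fluorescence, real-time kinetic reads · Control set – DMSO and EC80 PEA controls · Repeats – n of 1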
nonsel antag count = nonselective antagonism, TAAR1 counter-screen | shares compounds with TAAR1 antag | counterscreen cell line, calcium fluorescence, antagonist mode | inhibition, % at 3 µM | hit rate 77% among 2,400 | AID 651780; in the data active = inhibition above about 22%;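 note: CHO-Ga16 host cells stimulated with ATP at an EC80 level; 0% = agonist EC80 plus vehicle and 100% = vehicle without agonist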
TAAR1 ant conf = confirmation of human TAAR1 antagonists; shares compounds with TAAR1 antag; TAAR1-expressing cells, fluorescence antagonist read-out; inhibition, % at 3 µM; hit rate 40% among 2,400; in the data active = inhibition above about 49%;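 note: CHO-Ga16 host cells challenged with agonist PEA near its EC80; 0% = agonist at EC80 plus vehicle and 100% = vehicle with no agonist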
Ga16 ag counter = nonselective Ga16 agonist in TAAR1 antagonist counter-screen | hit rate 18% among 2,400 | Ga16-expressing cells, calcium fluorescence, agonist counterscreen | AID 651953 | activation, % at 3 µM | shares compounds with TAAR1 antag; in the data active = activation above about 12%;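 note: 0% = vehicle wells and 100% = saturating stimulus response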
TAAR1 ag count = counter-screen for human TAAR1 antagonists: TAAR1 agonists. shares compounds with TAAR1 antag. hit rate 2% among 2,400. activation, % at 3 µM. AID 651955. hTAAR1 cell line, fluorescence activation, agonist mode; in the data active = activation above about 37%;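 note: CHO cells stably expressing TAAR1 with calcium dye readout; 0% = DMSO vehicle and 100% = full agonist response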
The depositor's hits bear a star.

`COC(=O)c1cc(NC(=O)CN2CCOCC2)cc(C(=O)OC)c1` gave V1R ag counter 1, TAAR1 agonist 21, OXTR potentiate -10, OXTR ag 0 and TAAR1 antag 3.
COc1ccc(-c2ccc(C#N)c(SCC(=O)NC3CC3)n2)cc1OC was read as V1R ag counter -1, TAAR1 agonist -2, OXTR potentiate -12, OXTR ag -2 and TAAR1 antag -15.
Screening O=C1CN(C(=O)COC(=O)c2cccs2)c2ccccc2N1 returned V1R ag counter 1, TAAR1 agonist 1, OXTR potentiate -3, OXTR ag 1, TAAR1 antag 61*, nonsel antag count 12, TAAR1 ant conf 1, Ga16 ag counter 2 and TAAR1 ag count 2.
For NNC(=O)c1[nH]c2ccc([N+](=O)[O-])cc2c1-c1ccccc1 the results were V1R ag counter 1, TAAR1 agonist 0, OXTR potentiate -19, OXTR ag 4 and TAAR1 antag -18.
Screening CCOC1=C(C#N)CC2(CC1)c1ccccc1-c1ccccc12 returned TAAR1 agonist 3, TAAR1 antag 71*, nonsel antag count 24*, TAAR1 ant conf 41, Ga16 ag counter 5 and TAAR1 ag count 7.
`COc1ccc(-n2c(SCC(=O)N3CCC(C(=O)O)CC3)nc3ccccc3c2=O)cc1OC` gave V1R ag counter 1, TAAR1 agonist -1, OXTR potentiate -1, OXTR ag 1 and TAAR1 antag -6.
COc1ccc(CNC(=O)C2CCCN(c3nc4ccccc4o3)C2)c(OC)c1 (centres undefined) was read as V1R ag counter -1, OXTR potentiate -4 and OXTR ag -1.
Screening C=CCC[C@@H](Cc1ccc(F)cc1)C(=O)OC[C@H](Cc1c[nH]c2ccccc12)NC(=O)[C@H](CC=C)CC(=O)NCCO returned V1R ag counter 1, TAAR1 agonist 22, OXTR potentiate -4, OXTR ag 0, TAAR1 antag 75*, nonsel antag count 30*, TAAR1 ant conf 42, Ga16 ag counter 7 and TAAR1 ag count 7.
For CCOc1ccc(C(C(=O)NCC2CCCO2)N(CCc2cccc(C)c2)C(=O)c2snc(C(N)=O)c2N)cc1 (centres undefined) the results were TAAR1 agonist 28, TAAR1 antag 67*, nonsel antag count 34*, TAAR1 ant conf 53*, Ga16 ag counter 16* and TAAR1 ag count 39*.
For Cc1occc1C(=O)NNC(=O)CN1C(=O)NC(C)(c2ccccc2)C1=O (centres undefined) the results were V1R ag counter -1, TAAR1 agonist 7, OXTR potentiate 0, OXTR ag 1 and TAAR1 antag -14.
Cc1cccc(C)c1NC(=O)NC1(C(=O)NCCN2CCOCC2)CCCCC1 was read as V1R ag counter 0, TAAR1 agonist 0, OXTR potentiate -16, OXTR ag 0 and TAAR1 antag -13.
O=C(Nc1cccc(S(=O)(=O)N2CCCCCC2)c1)c1ccc(Cl)nc1 was read as V1R ag counter 10, TAAR1 agonist 9, OXTR potentiate -9, OXTR ag 7, TAAR1 antag 54*, nonsel antag count 27*, TAAR1 ant conf 37, Ga16 ag counter 8 and TAAR1 ag count 7.
`CCOC(=O)N1CCN(CC(O)c2ccccc2)CC1` (centres undefined) gave V1R ag counter 0, TAAR1 agonist 1, OXTR potentiate -2, OXTR ag 0 and TAAR1 antag -6.
`CC(NC(=O)c1ccncc1)C(C)(C)C` (centres undefined) gave V1R ag counter 0, TAAR1 agonist 10, OXTR potentiate -1, OXTR ag -1 and TAAR1 antag 15.
